The results in this text go back to ChEMBL document CHEMBL1152560, “Substituted 2-arylbenzothiazoles as kinase inhibitors: hit-to-lead optimization” (Bioorg Med Chem, 2009).

The target in assay [1] is MAP kinase-activated protein kinase 3 (Homo sapiens) (UniProt Q16644). The experiment in a line: Residual activity of MAPKAPK3 at 0.1 uM by microplate scintillation counting.
Assay [2] deals with Insulin receptor (Homo sapiens) (UniProt P06213). The assay can be described thus: Residual activity of INSR at 1 uM by microplate scintillation counting.
Assay [3] concerns the target T1, Ephrin type-B receptor 2 (Homo sapiens) (UniProt P29323).
T1 sequence (whole entry): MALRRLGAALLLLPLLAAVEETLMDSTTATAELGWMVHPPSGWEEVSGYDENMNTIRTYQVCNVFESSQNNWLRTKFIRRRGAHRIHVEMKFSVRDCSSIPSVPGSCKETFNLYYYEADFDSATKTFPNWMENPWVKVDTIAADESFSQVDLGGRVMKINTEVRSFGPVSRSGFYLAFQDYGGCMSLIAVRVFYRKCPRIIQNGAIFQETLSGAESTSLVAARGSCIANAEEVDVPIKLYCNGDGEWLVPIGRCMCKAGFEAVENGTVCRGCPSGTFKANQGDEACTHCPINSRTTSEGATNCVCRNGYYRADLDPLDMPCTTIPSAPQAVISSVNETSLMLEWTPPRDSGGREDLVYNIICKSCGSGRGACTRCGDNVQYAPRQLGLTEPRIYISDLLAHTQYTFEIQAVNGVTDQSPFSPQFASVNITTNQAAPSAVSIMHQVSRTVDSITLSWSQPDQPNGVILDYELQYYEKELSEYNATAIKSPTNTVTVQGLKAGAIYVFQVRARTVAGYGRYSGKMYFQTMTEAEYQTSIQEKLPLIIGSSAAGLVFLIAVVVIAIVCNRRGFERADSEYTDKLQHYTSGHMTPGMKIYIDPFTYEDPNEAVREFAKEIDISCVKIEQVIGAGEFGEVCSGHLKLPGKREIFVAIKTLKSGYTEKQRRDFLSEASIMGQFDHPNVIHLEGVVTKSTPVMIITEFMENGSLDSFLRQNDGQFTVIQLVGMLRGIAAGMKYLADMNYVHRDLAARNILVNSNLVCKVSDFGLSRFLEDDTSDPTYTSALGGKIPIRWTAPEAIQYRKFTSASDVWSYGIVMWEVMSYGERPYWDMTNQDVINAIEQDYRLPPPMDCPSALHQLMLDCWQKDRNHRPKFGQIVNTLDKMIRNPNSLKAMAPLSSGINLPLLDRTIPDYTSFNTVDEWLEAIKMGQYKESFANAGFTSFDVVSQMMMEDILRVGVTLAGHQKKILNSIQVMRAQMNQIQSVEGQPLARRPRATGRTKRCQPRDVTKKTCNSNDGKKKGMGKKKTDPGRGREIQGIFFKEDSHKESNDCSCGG
The assay can be described thus: Residual activity of EPHB2 at 10 uM by microplate scintillation counting.

In assay [4] the target is Fibroblast growth factor receptor 4 (Homo sapiens) (UniProt P22455). The assay can be described thus: Residual activity of FGFR4 at 10 uM by microplate scintillation counting.
The target in assay [5] is T2, Beta-adrenergic receptor kinase 1 (Homo sapiens) (UniProt P25098).
T2 sequence (whole entry): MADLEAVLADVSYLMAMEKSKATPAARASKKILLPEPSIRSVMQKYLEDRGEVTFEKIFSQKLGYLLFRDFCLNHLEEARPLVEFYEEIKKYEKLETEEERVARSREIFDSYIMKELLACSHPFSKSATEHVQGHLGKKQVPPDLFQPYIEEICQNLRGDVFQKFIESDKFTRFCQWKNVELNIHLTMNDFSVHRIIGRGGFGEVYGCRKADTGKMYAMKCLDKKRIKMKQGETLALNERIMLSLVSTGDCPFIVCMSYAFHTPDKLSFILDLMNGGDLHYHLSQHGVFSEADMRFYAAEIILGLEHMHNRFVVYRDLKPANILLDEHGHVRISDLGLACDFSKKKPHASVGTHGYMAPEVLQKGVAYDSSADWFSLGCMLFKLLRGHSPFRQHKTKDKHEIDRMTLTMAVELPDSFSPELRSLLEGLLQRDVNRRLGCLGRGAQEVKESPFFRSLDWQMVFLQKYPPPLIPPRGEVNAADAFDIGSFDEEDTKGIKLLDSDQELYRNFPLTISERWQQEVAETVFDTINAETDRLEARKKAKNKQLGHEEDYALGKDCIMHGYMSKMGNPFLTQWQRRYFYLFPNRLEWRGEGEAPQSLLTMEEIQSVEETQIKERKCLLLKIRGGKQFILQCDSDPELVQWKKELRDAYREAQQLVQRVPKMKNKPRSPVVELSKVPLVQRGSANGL
The experiment in a line: Residual activity of GRK2 at 10 uM by microplate scintillation counting.

Assay [6] deals with Dual specificity tyrosine-phosphorylation-regulated kinase 1A (Homo sapiens) (UniProt Q13627). The assay can be described thus: Residual activity of DYRK1A at 0.1 uM by microplate scintillation counting.
The target of assay [7] is Calcium/calmodulin-dependent protein kinase type II subunit beta (Homo sapiens) (UniProt Q13554). The experiment in a line: Residual activity of CAMK2B at 0.1 uM by microplate scintillation counting.
For assay [8], the target named is Platelet-derived growth factor receptor beta (Homo sapiens, UniProt P09619). The experiment in a line: Inhibition of PDGFRbeta by microplate scintillation counting. The method in brief:
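Substrates: tetra(LRRWSLG) for Aurora A/B; poly(Ala,Glu,Lys,Tyr)6:2:5:1 for PDGFRβ; poly(Glu,Tyr)4:1 for TIE2 and VEGFR2. Stopped with 2% H3PO4.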

Fibroblast growth factor receptor 4 (Homo sapiens), sequence (P22455 22-802 limits assumed): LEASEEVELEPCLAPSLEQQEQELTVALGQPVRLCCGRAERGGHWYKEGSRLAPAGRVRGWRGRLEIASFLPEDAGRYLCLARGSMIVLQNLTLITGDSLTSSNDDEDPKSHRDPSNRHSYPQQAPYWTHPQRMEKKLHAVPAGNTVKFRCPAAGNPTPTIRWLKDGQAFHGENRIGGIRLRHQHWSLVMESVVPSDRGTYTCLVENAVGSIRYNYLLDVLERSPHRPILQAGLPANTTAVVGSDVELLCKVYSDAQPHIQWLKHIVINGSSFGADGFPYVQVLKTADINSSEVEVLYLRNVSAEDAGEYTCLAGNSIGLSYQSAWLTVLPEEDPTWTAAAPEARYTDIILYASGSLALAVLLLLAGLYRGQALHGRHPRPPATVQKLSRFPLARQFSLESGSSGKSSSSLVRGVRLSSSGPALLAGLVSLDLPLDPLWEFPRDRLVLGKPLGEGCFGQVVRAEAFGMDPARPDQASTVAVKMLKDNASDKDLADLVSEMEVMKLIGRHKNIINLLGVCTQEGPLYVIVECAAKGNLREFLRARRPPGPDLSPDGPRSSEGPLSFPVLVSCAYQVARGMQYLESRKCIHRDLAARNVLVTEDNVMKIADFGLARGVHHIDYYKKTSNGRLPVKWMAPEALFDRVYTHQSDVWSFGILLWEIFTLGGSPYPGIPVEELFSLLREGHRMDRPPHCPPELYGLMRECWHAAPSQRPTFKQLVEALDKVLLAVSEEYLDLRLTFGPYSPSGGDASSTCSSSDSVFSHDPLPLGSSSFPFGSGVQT
Calcium/calmodulin-dependent protein kinase type II subunit beta (Homo sapiens), sequence (Q13554 whole entry): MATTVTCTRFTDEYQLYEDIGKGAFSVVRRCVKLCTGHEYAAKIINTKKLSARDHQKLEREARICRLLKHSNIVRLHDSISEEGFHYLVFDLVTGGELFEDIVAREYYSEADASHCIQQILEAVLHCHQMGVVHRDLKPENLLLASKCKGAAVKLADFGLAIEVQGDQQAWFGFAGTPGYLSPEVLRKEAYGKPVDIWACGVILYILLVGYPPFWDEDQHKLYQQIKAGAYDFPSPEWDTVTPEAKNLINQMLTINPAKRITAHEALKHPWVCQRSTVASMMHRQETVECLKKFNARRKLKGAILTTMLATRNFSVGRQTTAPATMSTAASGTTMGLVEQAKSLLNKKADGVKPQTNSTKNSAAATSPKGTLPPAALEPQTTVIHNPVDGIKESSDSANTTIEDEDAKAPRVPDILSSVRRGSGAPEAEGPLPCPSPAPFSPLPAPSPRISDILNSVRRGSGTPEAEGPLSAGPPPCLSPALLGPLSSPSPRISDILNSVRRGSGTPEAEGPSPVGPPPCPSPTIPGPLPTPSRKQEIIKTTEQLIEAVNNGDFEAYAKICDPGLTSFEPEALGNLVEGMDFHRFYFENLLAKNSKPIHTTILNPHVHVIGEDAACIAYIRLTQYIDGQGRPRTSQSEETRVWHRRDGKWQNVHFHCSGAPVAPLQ
Platelet-derived growth factor receptor beta, sequence (P09619 whole entry): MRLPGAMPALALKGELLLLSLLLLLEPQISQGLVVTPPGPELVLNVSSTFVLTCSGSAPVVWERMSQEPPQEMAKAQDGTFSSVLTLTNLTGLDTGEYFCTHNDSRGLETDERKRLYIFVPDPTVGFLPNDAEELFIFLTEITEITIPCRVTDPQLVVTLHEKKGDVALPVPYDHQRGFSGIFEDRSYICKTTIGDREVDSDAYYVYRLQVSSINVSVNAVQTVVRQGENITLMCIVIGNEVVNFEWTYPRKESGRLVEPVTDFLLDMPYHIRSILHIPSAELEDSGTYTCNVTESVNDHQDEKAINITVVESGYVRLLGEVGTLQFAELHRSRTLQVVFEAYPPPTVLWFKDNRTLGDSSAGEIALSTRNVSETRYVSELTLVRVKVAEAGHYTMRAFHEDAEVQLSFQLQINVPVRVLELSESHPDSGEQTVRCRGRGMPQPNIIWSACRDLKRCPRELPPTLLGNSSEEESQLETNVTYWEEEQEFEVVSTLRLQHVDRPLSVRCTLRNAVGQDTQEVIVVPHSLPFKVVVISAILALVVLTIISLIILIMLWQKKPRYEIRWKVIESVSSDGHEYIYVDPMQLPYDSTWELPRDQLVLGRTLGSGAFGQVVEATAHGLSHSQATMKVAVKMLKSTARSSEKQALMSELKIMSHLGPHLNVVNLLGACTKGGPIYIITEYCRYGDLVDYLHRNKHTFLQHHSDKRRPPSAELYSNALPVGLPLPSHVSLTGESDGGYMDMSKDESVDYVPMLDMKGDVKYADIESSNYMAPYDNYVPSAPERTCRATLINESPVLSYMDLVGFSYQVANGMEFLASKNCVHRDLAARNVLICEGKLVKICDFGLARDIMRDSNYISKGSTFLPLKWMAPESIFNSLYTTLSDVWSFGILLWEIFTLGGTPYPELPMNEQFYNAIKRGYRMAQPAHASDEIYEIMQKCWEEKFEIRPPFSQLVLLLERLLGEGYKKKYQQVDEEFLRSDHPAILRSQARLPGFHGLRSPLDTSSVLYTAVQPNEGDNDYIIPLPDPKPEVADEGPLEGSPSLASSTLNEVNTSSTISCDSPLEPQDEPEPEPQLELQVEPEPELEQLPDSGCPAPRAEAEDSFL
MAP kinase-activated protein kinase 3 (Homo sapiens), sequence (Q16644 whole entry, looked up): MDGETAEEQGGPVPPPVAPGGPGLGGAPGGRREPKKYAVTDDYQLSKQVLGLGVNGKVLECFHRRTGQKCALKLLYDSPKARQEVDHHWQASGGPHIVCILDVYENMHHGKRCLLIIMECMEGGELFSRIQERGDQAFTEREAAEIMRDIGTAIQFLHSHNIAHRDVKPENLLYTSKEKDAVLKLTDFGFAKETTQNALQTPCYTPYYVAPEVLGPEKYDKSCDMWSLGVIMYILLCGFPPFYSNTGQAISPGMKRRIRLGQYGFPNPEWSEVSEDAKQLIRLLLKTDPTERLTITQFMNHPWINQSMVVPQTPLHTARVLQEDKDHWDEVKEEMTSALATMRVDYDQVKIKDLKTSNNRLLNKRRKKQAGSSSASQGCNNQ
Insulin receptor (Homo sapiens), sequence (P06213 28-758 limits assumed): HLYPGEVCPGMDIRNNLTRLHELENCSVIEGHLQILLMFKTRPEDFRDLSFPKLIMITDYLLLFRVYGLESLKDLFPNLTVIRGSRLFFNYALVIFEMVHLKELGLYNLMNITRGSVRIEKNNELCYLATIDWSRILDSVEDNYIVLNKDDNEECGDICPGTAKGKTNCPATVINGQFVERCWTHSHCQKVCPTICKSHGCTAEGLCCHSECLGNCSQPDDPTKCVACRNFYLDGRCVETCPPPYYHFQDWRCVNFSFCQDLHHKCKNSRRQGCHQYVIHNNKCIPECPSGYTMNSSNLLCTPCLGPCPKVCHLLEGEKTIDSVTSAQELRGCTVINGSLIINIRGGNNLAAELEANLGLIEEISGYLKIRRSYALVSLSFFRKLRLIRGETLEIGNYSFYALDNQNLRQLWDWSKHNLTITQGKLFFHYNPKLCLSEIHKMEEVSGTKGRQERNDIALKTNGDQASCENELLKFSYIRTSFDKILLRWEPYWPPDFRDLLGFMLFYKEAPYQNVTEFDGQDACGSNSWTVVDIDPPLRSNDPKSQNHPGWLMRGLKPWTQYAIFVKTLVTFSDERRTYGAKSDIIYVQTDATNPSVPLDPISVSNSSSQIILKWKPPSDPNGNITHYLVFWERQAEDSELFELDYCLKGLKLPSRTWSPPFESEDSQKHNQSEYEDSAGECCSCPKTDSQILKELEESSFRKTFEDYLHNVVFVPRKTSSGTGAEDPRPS
Insulin receptor (Homo sapiens), sequence (P06213 763-1382 limits assumed): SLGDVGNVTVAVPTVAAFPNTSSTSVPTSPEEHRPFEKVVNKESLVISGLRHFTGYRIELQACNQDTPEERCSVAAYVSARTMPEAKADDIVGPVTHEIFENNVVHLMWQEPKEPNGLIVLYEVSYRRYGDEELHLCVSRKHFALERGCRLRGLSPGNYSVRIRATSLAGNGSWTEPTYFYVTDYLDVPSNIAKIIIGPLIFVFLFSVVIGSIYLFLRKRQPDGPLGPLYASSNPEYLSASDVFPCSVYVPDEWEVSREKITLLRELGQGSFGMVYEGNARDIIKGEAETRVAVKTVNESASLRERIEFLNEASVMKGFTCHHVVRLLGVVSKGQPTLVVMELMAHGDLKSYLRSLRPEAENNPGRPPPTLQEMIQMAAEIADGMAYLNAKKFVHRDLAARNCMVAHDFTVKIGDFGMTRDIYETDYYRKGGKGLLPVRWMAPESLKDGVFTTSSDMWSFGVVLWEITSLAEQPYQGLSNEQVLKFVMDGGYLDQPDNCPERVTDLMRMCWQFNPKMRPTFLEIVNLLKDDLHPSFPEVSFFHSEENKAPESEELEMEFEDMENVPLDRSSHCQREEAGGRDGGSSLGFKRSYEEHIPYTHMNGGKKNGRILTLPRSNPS

Consider `COc1cc2c(Oc3ccc(-c4nc5ccccc5s4)cc3F)ncnc2cc1OCCCN1CCN(C)CC1`, for which the residual activity in assay [1] turned out to be 94%; in assay [2], 97%; in assay [3] it was 16%; in assay [4], 118%; in assay [5], 53%; in assay [6], 89%. The residual activity in assay [7] came out at 65%. The compound further returned a half-maximal inhibitory concentration (IC50) in assay [8] of 6.1 µM.
For the compound `COc1cc2c(Oc3ccc(-c4nc5ccccc5s4)cc3)ncnc2cc1OCCCN1CCN(C)CC1`, the residual activity in assay [1] came to 91%; in assay [2] it was 98%; in assay [3], 18%; in assay [4], 287%; in assay [5], 58%; in assay [6] it was 94%. The residual activity in assay [7] amounted to 100%. Further, the IC50 in assay [8] worked out at 3.5 µM.
Consider `COc1cc2c(Oc3ccc(-c4nc5ccccc5s4)cc3)ncnc2cc1OCCCN1CCCC1`, for which the residual activity in assay [1] amounted to 93%; in assay [2] it was 95%; in assay [3] it was 35%; in assay [4], 205%; in assay [5], 73%; in assay [6] it was 87%. For the same compound, the residual activity in assay [7] came out at 73%. In assay [8], the 50% inhibitory concentration (IC50) is 7.7 µM.
